Assay results from ChEMBL document CHEMBL2086325, “Suppression of autoimmune arthritis by Celastrus-derived Celastrol through modulation of pro-inflammatory chemokines” (Bioorg Med Chem, 2012).
The source made the active and inactive calls. The rule behind the calls is not given here.

What was measured:
Rattus norvegicus [1] = assay: Antiarthritic effect in Lewis rat adjuvant-induced arthritis model synovial infiltrating cells restimulated with sonicated Mtb post isolation assessed as reduction in TNFalpha production at 200 ug, ip starting from arthritis onset and continued uninterrupted until study end by cytokine multiplex assay; assay type: functional, organism-based
How it was run: (§1)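 Male Lewis rats were immunized s.c. with heat-killed Mtb H37Ra (1.5 mg/rat) in mineral oil. From arthritis onset they received 200 μg/rat i.p. daily (DMSO stock diluted in PBS); controls got 1.2% DMSO in PBS. On d 18, draining lymph node or synovial-infiltrating cells were cultured at 1.5 × 10^6/well in 2% FBS medium ± sonicated Mtb (10 μg/ml) for 24 h. Supernatants were analysed by multiplex.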

Rattus norvegicus [2] = organism: Rattus norvegicus; assay: Antiarthritic effect in sonicated Mtb-stimulated spleen adherent cells isolated from Lewis rat adjuvant-induced arthritis model assessed as reduction in MCP1 production pre-incubated with compound for 30 mins before stimulation with sonicated-Mtb for 48 hrs by multiplex assay; assay type: functional, tissue-based
Rattus norvegicus [3] = assay: Antiarthritic effect in Lewis rat adjuvant-induced arthritis model serum assessed as reduction in IL6 production at 200 ug, ip starting from arthritis onset and continued uninterrupted until study end by cytokine multiplex assay; assay type: functional, organism-based
How it was run: (§2)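 Arthritic Lewis rats (Mtb 1.5 mg s.c. in mineral oil) were given 200 μg/rat i.p. daily from onset until the day before harvest; controls received DMSO/PBS vehicle. On d 18, blood was taken by cardiac puncture after euthanasia and serum stored at −80 °C. Serum pooled from 4 rats was assayed in triplicate by multiplex.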

Rattus norvegicus [4] = assay: Increase in CCR1 expression in Lewis rat adjuvant-induced arthritis model spleen adherent cells restimulated with sonicated Mtb post isolation at 200 ug, ip starting from arthritis onset and continued uninterrupted until study end by qPCR relative baseline expression; assay type: functional, organism-based
How it was run: (§3)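 From onset of Mtb-induced arthritis, rats received 200 μg/rat i.p. daily or vehicle. Spleen adherent cells harvested on d 18 (1.5–2.0 × 10^6 cells/well) were cultured in medium or with sonicated Mtb (10 μg/ml) for 24 h. Receptor mRNA was quantified by qPCR after TRIzol RNA isolation and cDNA synthesis, normalized to HGPRT and reported as relative message.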

Rattus norvegicus [5] = assay: Antiarthritic effect in Lewis rat adjuvant-induced arthritis model spleen adherent cells restimulated with sonicated Mtb post isolation assessed as reduction in MIP-1alpha production at 200 ug, ip starting from arthritis onset and continued uninterrupted until study end by cytokine multiplex assay; assay type: functional, organism-based
How it was run: (§4)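 Mtb-immunized male Lewis rats were dosed 200 μg/rat i.p. daily from arthritis onset (vehicle: 1.2% DMSO/PBS). Spleen adherent cells were prepared on d 18, plated at 1.5 × 10^6/well in 2% FBS medium and restimulated with sonicated Mtb (10 μg/ml) for 24 h. Supernatant chemokines and cytokines were measured by Luminex multiplex. Mean ± SD of triplicates from 4–5 rats.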

Rattus norvegicus [6] = assay: Antiarthritic effect in Lewis rat adjuvant-induced arthritis model spleen adherent cells restimulated with sonicated Mtb post isolation assessed as reduction in CXCR2 expression at 200 ug, ip starting from arthritis onset and continued uninterrupted until study end by qPCR; assay type: functional, organism-based; how it was run: as §3
Rattus norvegicus [7] = assay: Antiarthritic effect in Lewis rat adjuvant-induced arthritis model spleen adherent cells restimulated with sonicated Mtb post isolation assessed as reduction in IL-1beta production at 200 ug, ip starting from arthritis onset and continued uninterrupted until study end by cytokine multiplex assay; assay type: functional, organism-based; how it was run: as §4
Rattus norvegicus [8] = assay: Antiarthritic effect in Lewis rat adjuvant-induced arthritis model lymph node cells restimulated with sonicated Mtb post isolation assessed as reduction in RANTES production at 200 ug, ip starting from arthritis onset and continued uninterrupted until study end by cytokine multiplex assay; assay type: functional, organism-based; how it was run: as §1
Rattus norvegicus [9] = organism: Rattus norvegicus; assay: Antiarthritic effect in IL-1beta-stimulatedspleen adherent cells isolated from Lewis rat adjuvant-induced arthritis model assessed as reduction in IL6 production pre-incubated with compound for 30 mins before stimulation with IL-1beta for 48 hrs by multiplex assay; assay type: functional, tissue-based; settings: Spleen
Rattus norvegicus [10] = assay: Antiarthritic effect in Lewis rat adjuvant-induced arthritis model spleen adherent cells restimulated with sonicated Mtb post isolation assessed as reduction in TNFalpha production at 200 ug, ip starting from arthritis onset and continued uninterrupted until study end by cytokine multiplex assay; assay type: functional, organism-based; how it was run: as §4
Rattus norvegicus [11] = assay: Antiarthritic effect in Lewis rat adjuvant-induced arthritis model spleen adherent cells restimulated with sonicated Mtb post isolation assessed as reduction in RANTES production at 200 ug, ip starting from arthritis onset and continued uninterrupted until study end by cytokine multiplex assay; assay type: functional, organism-based; how it was run: as §4
Rattus norvegicus [12] = assay: Antiarthritic effect in Lewis rat adjuvant-induced arthritis model spleen adherent cells restimulated with sonicated Mtb post isolation assessed as reduction in IL6 production at 200 ug, ip starting from arthritis onset and continued uninterrupted until study end by cytokine multiplex assay; assay type: functional, organism-based; how it was run: as §4
Rattus norvegicus [13] = assay: Antiarthritic effect in Lewis rat adjuvant-induced arthritis model spleen adherent cells restimulated with sonicated Mtb post isolation assessed as reduction in CCR3 expression at 200 ug, ip starting from arthritis onset and continued uninterrupted until study end by qPCR; assay type: functional, organism-based; how it was run: as §3
Rattus norvegicus [14] = organism: Rattus norvegicus; assay: Antiarthritic effect in IL-1beta-stimulatedspleen adherent cells isolated from Lewis rat adjuvant-induced arthritis model assessed as reduction in TNFalpha production pre-incubated with compound for 30 mins before stimulation with IL-1beta for 48 hrs by multiplex assay; assay type: functional, tissue-based; settings: Spleen
Rattus norvegicus [15] = organism: Rattus norvegicus; assay: Antiarthritic effect in sonicated Mtb-stimulated spleen adherent cells isolated from Lewis rat adjuvant-induced arthritis model assessed as reduction in IL6 production pre-incubated with compound for 30 mins before stimulation with sonicated-Mtb for 48 hrs by multiplex assay; assay type: functional, tissue-based
Rattus norvegicus [16] = assay: Antiarthritic effect in Lewis rat adjuvant-induced arthritis model serum assessed as reduction in IL-1beta production at 200 ug, ip starting from arthritis onset and continued uninterrupted until study end by cytokine multiplex assay; assay type: functional, organism-based; how it was run: as §2
Rattus norvegicus [17] = organism: Rattus norvegicus; assay: Antiarthritic effect in sonicated Mtb-stimulated spleen adherent cells isolated from Lewis rat adjuvant-induced arthritis model assessed as reduction in RANTES production pre-incubated with compound for 30 mins before stimulation with sonicated-Mtb for 48 hrs by multiplex assay; assay type: functional, tissue-based
Rattus norvegicus [18] = assay: Antiarthritic effect in Lewis rat adjuvant-induced arthritis model spleen adherent cells restimulated with sonicated Mtb post isolation assessed as reduction in CCR6 expression at 200 ug, ip starting from arthritis onset and continued uninterrupted until study end by qPCR; assay type: functional, organism-based; how it was run: as §3
Rattus norvegicus [19] = assay: Toxicity in Lewis rat adjuvant-induced arthritis model serum assessed as increase in MCP1 production at 200 ug, ip starting from arthritis onset and continued uninterrupted until study end by cytokine multiplex assay; assay type: organism-based; settings: in vivo; how it was run: as §2
Rattus norvegicus [20] = assay: Antiarthritic effect in Lewis rat adjuvant-induced arthritis model spleen adherent cells restimulated with sonicated Mtb post isolation assessed as reduction in CXCR4 expression at 200 ug, ip starting from arthritis onset and continued uninterrupted until study end by qPCR; assay type: functional, organism-based; how it was run: as §3
Rattus norvegicus [21] = assay: Antiarthritic effect in Lewis rat adjuvant-induced arthritis model lymph node cells restimulated with sonicated Mtb post isolation assessed as reduction in GRO/KC production at 200 ug, ip starting from arthritis onset and continued uninterrupted until study end by cytokine multiplex assay; assay type: functional, organism-based; how it was run: as §1
Rattus norvegicus [22] = assay: Antiarthritic effect in Lewis rat adjuvant-induced arthritis model synovial infiltrating cells restimulated with sonicated Mtb post isolation assessed as reduction in RANTES production at 200 ug, ip starting from arthritis onset and continued uninterrupted until study end by cytokine multiplex assay; assay type: functional, organism-based; how it was run: as §1
Rattus norvegicus [23] = organism: Rattus norvegicus; assay: Antiarthritic effect in IL-1beta-stimulatedspleen adherent cells isolated from Lewis rat adjuvant-induced arthritis model assessed as reduction in GRO/KC production pre-incubated with compound for 30 mins before stimulation with IL-1beta for 48 hrs by multiplex assay; assay type: functional, tissue-based; settings: Spleen

CC1=C(O)C(=O)C=C2C1=CC=C1[C@@]2(C)CC[C@@]2(C)[C@@H]3C[C@](C)(C(=O)O)CC[C@]3(C)CC[C@]12C [CELASTROL]
Activity (Rattus norvegicus [1]): inactive
Activity (Rattus norvegicus [2]): Dose-dependent effect
Activity (Rattus norvegicus [3]): inactive
Activity (Rattus norvegicus [4]): Active
Activity (Rattus norvegicus [5]): inactive
Activity (Rattus norvegicus [6]): Active
Activity (Rattus norvegicus [7]): Active
Activity (Rattus norvegicus [8]): inactive
Activity (Rattus norvegicus [9]): Dose-dependent effect
Activity (Rattus norvegicus [10]): Active
Activity (Rattus norvegicus [11]): Active
Activity (Rattus norvegicus [12]): inactive
Activity (Rattus norvegicus [13]): Active
Activity (Rattus norvegicus [14]): Dose-dependent effect
Activity (Rattus norvegicus [15]): Dose-dependent effect
Activity (Rattus norvegicus [16]): Active
Activity (Rattus norvegicus [17]): Dose-dependent effect
Activity (Rattus norvegicus [18]): Active
Activity (Rattus norvegicus [19]): Toxic
Activity (Rattus norvegicus [20]): Active
Activity (Rattus norvegicus [21]): inactive
Activity (Rattus norvegicus [22]): inactive
Activity (Rattus norvegicus [23]): Dose-dependent effect
